From ChEMBL document CHEMBL1154117, “Synthesis and evaluation of a novel series of quinoline derivatives with immunosuppressive activity” (Bioorg Med Chem, 2009)

Experiments:
Splenocyte [1] = test: Immunosuppressive activity against concanavalin A-induced BALB/c mouse splenocytes assessed as inhibition of [3H]thymidine incorporation at 30 uM by liquid scintillation counting; format: functional
[2] = Immunosuppressive activity in BALB/c mouse splenocytes assessed as inhibition of concanavalin A-induced cell proliferation at 10 uM after 48 hrs by MTT assay; format: functional; details: Splenocyte
Procedure, shortened: (§1)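 Spleen cells (5 × 10⁵) from male BALB/c mice aged 6–8 weeks, erythrocytes lysed, stimulated with ConA 5 μg/mL in RPMI-1640/10% FBS. Compounds diluted from DMSO stock. ConA-stimulated cells used as control. Proliferation read by MTT added 4 h before end of culture, SDS/DMF lysis for 6 h, absorbance at 570 nm.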

Splenocyte [3] = test: Immunosuppressive activity against concanavalin A-induced BALB/c mouse splenocytes assessed as inhibition of [3H]thymidine incorporation at 1 uM by liquid scintillation counting; format: functional
[4] = Cytotoxicity against BALB/c mouse splenocytes at 10 uM after 48 hrs by MTT assay; format: cell-based, Splenocyte; details: read-out: INH
Procedure, shortened: (§2)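 BALB/c spleen single-cell suspension, erythrocytes depleted with Tris-buffered NH4Cl (0.155 M NH4Cl, 16.5 mM Tris, pH 7.2). Cells cultured in RPMI-1640 with 10% FBS and compound diluted from DMSO stock (0.1% DMSO in control). Medium-alone cells served as control. MTT (5 mg/mL) added 4 h before end of culture, then SDS/DMF lysis buffer (pH 7.2) for 6 h. Absorbance read at 570 nm and growth inhibition % calculated.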

T-cell [5] = test: Immunosuppressive activity against concanavalin A-induced BALB/c mouse splenocytes assessed as T-cells activation at 10 uM after 24 hrs by FACS assay; format: functional
Procedure, shortened: (§3)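 Male BALB/c splenocytes (6–8 weeks), 5 × 10⁵, stimulated with ConA 5 μg/mL, with or without compound. After 24 h, cells washed twice in cold PBS and stained with CD25-FITC and CD4-APC for 30 min at 4 °C. Washed again and analysed by flow cytometry as the CD4+CD25+/CD4+ percentage.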

T-cell [6] = test: Immunosuppressive activity against concanavalin A-induced BALB/c mouse splenocytes assessed as T-cells activation at 30 uM after 24 hrs by FACS assay; format: functional; procedure, shortened: as §3
[7] = Immunosuppressive activity in BALB/c mouse splenocytes assessed as inhibition of concanavalin A-induced cell proliferation at 100 uM after 48 hrs by MTT assay; format: functional; details: Splenocyte; procedure, shortened: as §1
[8] = Immunosuppressive activity in BALB/c mouse splenocytes assessed as inhibition of concanavalin A-induced cell proliferation at 30 uM after 48 hrs by MTT assay; format: functional; details: Splenocyte; procedure, shortened: as §1
Splenocyte [9] = test: Immunosuppressive activity against concanavalin A-induced BALB/c mouse splenocytes assessed as inhibition of [3H]thymidine incorporation at 10 uM by liquid scintillation counting; format: functional
[10] = Cytotoxicity against BALB/c mouse splenocytes at 100 uM after 48 hrs by MTT assay; format: cell-based, Splenocyte; details: read-out: INH; procedure, shortened: as §2
[11] = Cytotoxicity against BALB/c mouse splenocytes at 30 uM after 48 hrs by MTT assay; format: cell-based, Splenocyte; details: read-out: INH; procedure, shortened: as §2
T-cell [12] = test: Immunosuppressive activity against concanavalin A-induced BALB/c mouse splenocytes assessed as T-cells activation at 3 uM after 24 hrs by FACS assay; format: functional; procedure, shortened: as §3
T-cell [13] = test: Immunosuppressive activity against concanavalin A-induced BALB/c mouse splenocytes assessed as T-cells activation at 1 uM after 24 hrs by FACS assay; format: functional; procedure, shortened: as §3
[14] = Immunosuppressive activity in BALB/c mouse splenocytes assessed as inhibition of concanavalin A-induced cell proliferation at 1 uM after 48 hrs by MTT assay; format: functional; details: Splenocyte; procedure, shortened: as §1

| SMILES | inhibition at 30 µM (Splenocyte [1]) [%] | inhibition at 10 µM [2] [%] | inhibition at 1 µM (Splenocyte [3]) [%] | cytotoxicity at 48 h, 10 µM [4] [%] | Activity (T-cell [5]) [%] | Activity (T-cell [6]) [%] | inhibition at 100 µM [7] [%] | inhibition at 30 µM [8] [%] | inhibition at 10 µM (Splenocyte [9]) [%] | cytotoxicity at 48 h, 100 µM [10] [%] | cytotoxicity at 48 h, 30 µM [11] [%] | Activity (T-cell [12]) [%] | Activity (T-cell [13]) [%] | inhibition at 1 µM [14] [%] |
| --- | --- | --- | --- | --- | --- | --- | --- | --- | --- | --- | --- | --- | --- | --- |
| COc1cc(OC)c2c(OC(=O)c3ccccc3I)ccnc2c1 | 87.1 | 63 | 8.2 | 14.3 | 90.04 | 83.23 | 93 | 90.6 | 47.5 | 54.7 | 26.5 | 91.87 | 93.1 | – |
| COc1cc(OC)c2c(OC(=O)c3ccccc3Cl)ccnc2c1 | 52 | 46.1 | 4.3 | 2.9 | 93.1 | 90.86 | 89.8 | 73.7 | 37.9 | 39.8 | 6.6 | 92.8 | 95.63 | – |
| COc1cc(OC)c2c(OC(=O)c3c(Cl)cccc3Cl)ccnc2c1 | 99.2 | 94 | 34.7 | 10.9 | 59.64 | 19.41 | 94.3 | 94.6 | 97.8 | 83.4 | 52.7 | 88.8 | 92.96 | – |
| COc1cc(OC)c2c(OC(=O)c3cc(Cl)cc(Cl)c3)ccnc2c1 | – | 3.9 | – | 3.4 | – | – | 7.9 | 5.1 | – | 7.2 | 10.7 | – | – | – |
| COc1cc(OC)c2c(OC(=O)c3cc([N+](=O)[O-])cc([N+](=O)[O-])c3)ccnc2c1 | – | 6.3 | – | 3.4 | – | – | 5.6 | 5.1 | – | 13.4 | 9.5 | – | – | – |
| COc1cc(OC)c2c(OC(=O)c3ccc(I)cc3)ccnc2c1 | – | 26.4 | – | 6 | – | – | 91.3 | 47.2 | – | 23.4 | 6.6 | – | – | – |
| COC(=O)c1ccc(C(=O)Oc2ccnc3cc(OC)cc(OC)c23)cc1 | – | 15.7 | – | 6.6 | – | – | 91.4 | 27.8 | – | 23.6 | 2.2 | – | – | – |
| COc1cc(OC)c2c(OC(=O)c3ccc(Cl)cc3Cl)ccnc2c1 | – | 35.3 | – | 16.5 | – | – | 79.2 | 62.3 | – | 22.7 | 20.8 | – | – | – |
| COc1cc(OC)c2c(OC(=O)c3cccc([N+](=O)[O-])c3)ccnc2c1 | – | 18.8 | – | 3.3 | – | – | 82.8 | 42 | – | 12.2 | 8.1 | – | – | – |
| COc1cc(OC)c2c(OC(=O)c3ccccc3[N+](=O)[O-])ccnc2c1 | 64.6 | 38.6 | 10.2 | 10.7 | 92.75 | 86.19 | 90.5 | 75.2 | 21.1 | 33.4 | 32 | 94.01 | 94.79 | – |
| COc1cc(OC)c2c(OC(=O)c3ccccc3C)ccnc2c1 | 94.6 | 70.3 | 2.2 | 9.4 | 85.45 | 75.65 | 92.2 | 91.4 | 55.4 | 64 | 53.9 | 92.54 | 93.81 | – |
| COc1cc(OC)c2c(OC(=O)c3ccccc3OC)ccnc2c1 | – | 11.3 | – | 10.3 | – | – | 85.3 | 35.2 | – | 47.9 | 17.6 | – | – | – |
| COc1cc(OC)c2c(OC(=O)c3ccccc3Br)ccnc2c1 | 85.4 | 51.2 | 4.8 | 9.8 | 93.63 | 86.21 | 93.3 | 85.7 | 42 | 29.2 | 22.5 | 93.23 | 94.92 | – |
| COc1cc(OC)c2c(OC(=O)c3cccc(Br)c3)ccnc2c1 | – | 16.9 | – | 1.7 | – | – | 91 | 48.8 | – | 21 | 1.7 | – | – | – |
| COc1cc(OC)c2c(OC(=O)c3ccccc3F)ccnc2c1 | – | 9.3 | – | 7.7 | – | – | 31 | 14.3 | – | 19.5 | 12.8 | – | – | – |
| COc1cc(OC)c2c(OC(=O)c3ccc(Br)cc3)ccnc2c1 | – | 9.2 | – | 8.6 | – | – | 48.2 | 17.5 | – | 20.7 | 7.3 | – | – | – |
| COc1cc(OC)c2c(OC(=O)c3cc(Br)cc(Br)c3)ccnc2c1 | – | 6.4 | – | 5.5 | – | – | 12.1 | 10 | – | 6.3 | 9.4 | – | – | – |
| COc1cc(OC)c2c(OC(=O)c3cccc(I)c3)ccnc2c1 | – | 24.7 | – | 3 | – | – | 85.2 | 50.5 | – | 11.6 | 5.6 | – | – | – |
| COc1ccc(C(=O)Oc2ccnc3cc(OC)cc(OC)c23)cc1 | – | 7.8 | – | 8.2 | – | – | 17.7 | 11 | – | 13.4 | 11.3 | – | – | – |
| COc1cc(OC)c2c(OS(=O)(=O)c3ccc(C)cc3)ccnc2c1 | 98.9 | 82.3 | 12.9 | 6.2 | 68.39 | 13.7 | 94.2 | 94.7 | 87.7 | 13.2 | 5.4 | 81.66 | 85.74 | – |
| COc1cc(OC)c2c(OC(=O)c3ccc([N+](=O)[O-])cc3)ccnc2c1 | – | 18.4 | – | 6 | – | – | 64 | 34.1 | – | 9.5 | 11.1 | – | – | – |
| C/C=C/C[C@@H](C)[C@@H](O)[C@H]1C(=O)N[C@@H](CC)C(=O)N(C)CC(=O)N(C)[C@@H](CC(C)C)C(=O)N[C@@H](C(C)C)C(=O)N(C)[C@@H](CC(C)C)C(=O)N[C@@H](C)C(=O)N[C@H](C)C(=O)N(C)[C@@H](CC(C)C)C(=O)N(C)[C@@H](CC(C)C)C(=O)N(C)[C@@H](C(C)C)C(=O)N1C [CYCLOSPORINE] | – | – | – | – | – | – | – | – | – | – | – | – | 35.14 | 86.4 |
